Assay outcomes: PubChem, several laboratories
Rows were chosen to be rich in hits. Some 3.6% of all compounds tested hit in one or more screens of this group.
Measles CPE = compounds protecting cells from measles virus cytopathic effect, primary screen, measles RdRp inhibitor project, single point, MLSMR library, absorbance. Measles virus-infected cells, CPE protection. actives 1.5% (n = 140,000). protection (pct of control), % at 4 µM; in the data active = protection mostly above about 24%, no sharp cut-off; inactive = mostly below about 26%
RAM inhibit = inhibitors of the yeast RAM network, primary screen, dse1pr::URA3 reporter, 5-FOA selection | S. cerevisiae dse1pr::URA3 reporter, 5-FOA growth OD615, 2 d; analog-sensitive cbk1-as2 kinase mutant strain | inhibition, % at 50 µM | actives 1.8% (n = 190,000);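 active = inhibition above a set limit, 3 SD over mean compound inhibition, cut at about 8.4% in these data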;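 note: inhibition rescues growth on 5-FOA so higher OD means more RAM inhibition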
Yeast life ext = compounds extending yeast replicative lifespan, primary screen, S. cerevisiae, OD615; S. cerevisiae growth with nicotinamide; deaD strain in restrictive glucose medium; inhibition of the nicotinamide effect, % at 10 µM; actives 0.68% (n = 130,000); AID 775, 2007;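 active = inhibition above a set limit, placed 3 SD over the median of all compounds, cut at about 26% in these data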
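Assay system: DeaD-strain S. cerevisiae. Medium: CSMM-D glucose medium, restrictive. Reagent: nicotinamide, 1.5 mM, co-present with compound. Compound: 10 µM single point, 0.25% DMSO. Schedule: culture preincubation 4 h, compound exposure 48 h, both 30 °C. Detection: absorbance at 615 nm.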
BB579 growth dn = growth inhibitors of yeast BB579 in restrictive medium, primary screen, yeast lifespan-shortening project, S. cerevisiae; OD615, 48 h; inhibition, % at 10 µM; actives 0.51% (n = 140,000);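 active = inhibition above a set limit, 3 SD over the mean compound inhibition, cut at about 44% in these data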
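Assay system – yeast BB579 (DeaD) · Dosing – single compound dose of 10 µM, 0.25% DMSO final · Detection – OD615 turbidity measurement · Buffer or medium – CSMM-D restrictive synthetic medium containing dextrose (glucose) · Benchmarks – positive control amphotericin B 10 µg/mL · Incubation – 48 h exposure, 30 °C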
RAM efflux-def = 5-FOA growth of efflux-deficient control yeast, dose response, counter-screen for RAM network inhibitor project, S. cerevisiae, OD615. shares compounds with RAM inhibit. S. cerevisiae efflux-deficient reporter strain, 5-FOA growth OD615, 2 days. max inhibition, %. 1,200 tested, under 10 active. AID 1305, 2008; call rule not given here
Of the large screens only hits and unclear results are named; the others gave an inactive call (follow-up assays come after a bar, where shown).

Cc1ccc(CSCCNC(=O)c2ccc(N(C)S(=O)(=O)c3ccccc3)cc2)cc1	RAM inhibit 18 | RAM efflux-def inactive
COc1ccc(-c2nc3ccccc3c(=O)n2N)cc1	none
CC(=O)NCCn1c(SCc2ccccc2C)nc2ccccc2c1=O	none
Cc1[nH]n(-c2ncc(-c3ccccc3)s2)c(=O)c1C(c1ccc(Cl)cc1)C(C#N)C#N (configuration not stated)	RAM inhibit 12.4, Yeast life ext 35.1 | RAM efflux-def inactive
CCC(C)C(NC(=O)OCc1ccccc1)C(=O)NC(Cc1ccc(O)cc1)C(=O)OC (configuration not stated)	none (no result: Measles CPE, Yeast life ext, BB579 growth dn)
O=C(O)c1cc(Sc2ccc(Br)cc2)nc2ccccc12	RAM inhibit 11 (no result: Measles CPE, Yeast life ext, BB579 growth dn) | RAM efflux-def inactive
CSc1ccccc1-c1nnc(-c2ccc(C)cc2)o1	RAM inhibit 13.6 | RAM efflux-def inactive
CSC1=N/C(=C\c2cccnc2)C(=O)N1c1ccccc1	none
COCCNC(=O)c1cc2oc3ccccc3c2n1C	none
CCN1/C(=C/C=C/C=C/c2sc3ccccc3[n+]2CC)Sc2ccccc21	RAM inhibit 22, BB579 growth dn 84 | RAM efflux-def inactive
CCCSC1=N/C(=C/c2ccsc2)C(=O)N1c1ccccc1	RAM inhibit 12.1 | RAM efflux-def inactive
CC[n+]1c(/C=C/Nc2ccccc2)sc2ccccc21	none
CCOC(=O)c1cnn(-c2ccccc2)c1-n1cccc1C(=O)C(=O)Nc1ccccc1C(F)(F)F	RAM inhibit 14 | RAM efflux-def inactive
Cc1sc2nc(SCc3ccccc3)n(Cc3ccco3)c(=O)c2c1C	RAM inhibit 13.2 | RAM efflux-def inactive
Cc1ccc(-n2ncc3c(SCc4ccccc4)ncnc32)cc1	Measles CPE 35.3, RAM inhibit 11.9 | RAM efflux-def inactive
CCOC(=O)CSc1nc2ccccc2c(=O)n1CC1CCCC1	RAM inhibit 18 (no result: Yeast life ext) | RAM efflux-def inactive
O=C(NCc1ccccc1)c1ccc(S(=O)(=O)N2CCCc3ccccc32)cc1	RAM inhibit 12.2 | RAM efflux-def inactive
O=C(CSc1nc2ccccc2s1)CSc1nc2ccccc2s1	RAM inhibit 14.1 | RAM efflux-def inactive
Nc1[nH]ncc1-c1ccc(F)cc1	none (no result: Measles CPE, Yeast life ext, BB579 growth dn)
COc1cc2c(cc1NC(=O)C(C)Sc1ccc(C)cc1)oc1ccccc12 (configuration not stated)	RAM inhibit 13.7 | RAM efflux-def inactive
CCOc1ccc2nc(SCC(=O)c3ccccc3)sc2c1	RAM inhibit 15.6 | RAM efflux-def inactive
O=c1c2cn[nH]c2nc(SCc2c(F)cccc2F)n1-c1ccc(Cl)cc1	none (no result: Measles CPE, Yeast life ext, BB579 growth dn)
Cc1c(C)c2ccc(OCC(=O)N3CCOCC3)c(C)c2oc1=O	none (no result: Measles CPE, Yeast life ext, BB579 growth dn)
COc1cc(CNn2c(C)n[nH]c2=S)cc(Cl)c1OCc1ccccc1	RAM inhibit 13 | RAM efflux-def inactive
COCCNC(=O)C(c1ccc(F)cc1)N(C(=O)CCC(=O)Nc1nccs1)c1ccc(C)cc1 (configuration not stated)	RAM inhibit 12 (no result: Measles CPE, Yeast life ext, BB579 growth dn) | RAM efflux-def inactive
Cc1ccc(C(=O)N/C(=C\c2ccccc2)C(=O)NCc2cccnc2)cc1	none (no result: Measles CPE, Yeast life ext, BB579 growth dn)
Cc1ccccc1COC[C@H](CC(C)C)N1CCN(C(=O)c2cccc(C(F)(F)F)c2)CCC1=O	none
COc1cc(/C=C2\N=C(c3c(-c4ccccc4)noc3C)OC2=O)ccc1OC(C)=O	none (no result: Measles CPE, Yeast life ext, BB579 growth dn)
Nc1ncnc2c1C1(CCCCC1)Cc1ccccc1-2	none
CC(/C=C1\SC(=S)N(NC(=O)c2ccc(C)cc2)C1=O)=C\c1ccccc1	none
COc1ccccc1C(=O)C1CCCN(C(=O)c2cccnc2SC)C1 (configuration not stated)	none (no result: Measles CPE, Yeast life ext, BB579 growth dn)
O=C(Nc1cc(Sc2ccccn2)cc([N+](=O)[O-])c1)c1ccc(Cl)cc1	none
Cc1ccc(S(=O)(=O)Cn2nnnc2CN(Cc2ccco2)Cc2cccs2)cc1	RAM inhibit 12 | RAM efflux-def inactive
O=C(CSc1cccc(C(F)(F)F)c1)Nc1cc(S(=O)(=O)N2CCCC2)ccc1Cl	RAM inhibit 16 | RAM efflux-def inactive
CCCCN1C(=O)/C(=C/C=C2\Oc3ccccc3N2CC)SC1=S	none (no result: Measles CPE, Yeast life ext, BB579 growth dn)
COc1ccc(NS(=O)(=O)c2ccc3oc(SCc4ccc(F)cc4)nc3c2)cc1	RAM inhibit 13 | RAM efflux-def inactive
COc1ccccc1N(CC(O)COc1ccc(C)cc1)S(=O)(=O)c1ccccc1 (configuration not stated)	RAM inhibit 12.4 | RAM efflux-def inactive
COc1ccc(Cn2nnnc2C(CC(C)C)N2CCN(c3ccccc3)CC2)cc1 (configuration not stated)	none
COc1ccc(C)cc1N(CC(N)=O)S(=O)(=O)c1ccc(C)cc1	none
CCOc1ccc2nc(SCCNS(=O)(=O)c3ccccc3)sc2c1	RAM inhibit 11.6 | RAM efflux-def inactive
CCOC(=O)c1c(C)[nH]c(C(=O)C(C)Sc2ccc(Cl)cc2)c1C (configuration not stated)	RAM inhibit 12 | RAM efflux-def inactive
CCOC(=O)/C(C#N)=C/c1cn(CCOc2ccc(OC)cc2)c2ccccc12	RAM inhibit 13 | RAM efflux-def inactive
COc1ccccc1-c1ccc(/C=C2/C=C(CC(C)C)OC2=O)o1	RAM inhibit 14 | RAM efflux-def inactive
O=C(CSc1nnc(COc2ccc(Cl)cc2)n1Cc1ccco1)c1ccccc1F	none
Cc1ccc(C(=O)c2cc3ccccc3o2)cc1	none
Cc1cc(NC(=O)COC(=O)C(Nc2ccc(C(F)(F)F)cc2Cl)C(C)C)no1 (configuration not stated)	RAM inhibit 13.1 | RAM efflux-def inactive
COc1ccc(NC(=O)CSc2nnc(-c3ccccc3Cl)n2Cc2ccco2)c(OC)c1	none
COc1ccc(/C=C/C(=O)NC(=S)Nc2cc3oc4ccccc4c3cc2OC)cc1	none
CC(C)(C)NC(=O)c1ccc(NC(=O)CSc2ccccc2)cc1	RAM inhibit 21.8 (no result: Measles CPE, Yeast life ext, BB579 growth dn) | RAM efflux-def inactive
COC(=O)c1cc(NC(=O)CN(c2ccccc2OC)S(=O)(=O)c2ccccc2)ccc1Cl	none
OCCOCCN1CCN(C(=S)Nc2ccccc2)CC1	none (no result: Measles CPE, Yeast life ext, BB579 growth dn)
CSc1ccccc1Sc1cc(C(=O)O)c2ccccc2n1	none (no result: Measles CPE)
CCOCC(=O)N1CCN(c2ccccc2OC)CC1	none (no result: Measles CPE, Yeast life ext, BB579 growth dn)
Cc1ccc(NC(=O)CCSc2nnnn2-c2ccc3c(c2)OCO3)cc1C	RAM inhibit 12 | RAM efflux-def inactive
Cc1nn(-c2ccccc2)c(Cl)c1/C=N/NC(=O)CNc1n[nH]c(=O)[nH]c1=O	none (no result: Measles CPE, Yeast life ext, BB579 growth dn)
CSc1nnc(-c2sccc2-n2cccc2)o1	none (no result: Measles CPE, Yeast life ext, BB579 growth dn)
